In paper PMC8814381 (EBioMedicine, 2022):

What was measured:
[1] = system: triple-negative PDX cells (stage IV) tumours; assay: Image-guided tumour resection in a PDX tumour model, recurrence follow-up; assay type: in vivo, NSG mice; conditions: four weeks after image-guided surgery
How it was run: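 Female NSG mice, 4–5 weeks old, carried triple-negative PDX (stage IV) tumours in the mammary fat pads. At 200–300 mm³ they were randomized into five groups: test probe, free dye, two control peptide–dye conjugates, or PBS. Agents were given i.v. (tail vein) at an equivalent of 0.5 mg/kg. After 24 h, tumours were excised with a ~2 mm margin under NIR camera guidance (not for PBS). Wounds were sutured, and recurrence was assessed 4 weeks later.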

[2] = system: TNBC MDA-MB-231 or ER-positive IOWA-1T tumours; assay: Intraoperative imaging of orthotopic MFP xenografts, recurrence follow-up; assay type: in vivo, athymic mice; conditions: 0.5 mg/kg i.v.; for average volume of the recurrent tumours: four weeks after tumour resection
How it was run: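 MDA-MB-231 or IOWA-1T cells were injected s.c. at the nipple base into the fourth abdominal fat pad of athymic mice. Once tumours formed, mice received PBS, free dye or test compound at 0.5 mg/kg i.v. After 24 h, tumours were resected with a 2 mm margin under NIR camera monitoring. PBS controls were resected by palpation and direct visualization only. Adverse events during removal and later recurrence at the resection site were recorded.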

[3] = system: MDA-MB-231 human breast cancer tumours; assay type: in vivo, athymic mice; conditions: 0.2–1.0 mg/kg i.v., imaged 6–72 h, PDE unit, normal tissue thigh
How it was run: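 Female athymic mice, 4–5 weeks old, bore s.c. MDA-MB-231 tumours (1.0 × 10⁶ cells, right back). They received test compound or free dye i.v. (tail vein) at 0.2, 0.5 or 1 mg/kg. Prescans were taken before injection, and 800 nm NIR imaging followed at 6–72 h. The tumour-to-background ratio used ROIs over the whole tumour and over normal tissue (thigh muscle). Statistics: ANOVA.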

[4] = system: multiple subtypes of breast cancer; assay: Overall recurrence in multiple breast cancer animal models; assay type: in vivo, mice
PDX tumour margins = assay: Histological analysis; assay type: in vivo, NSG mice; conditions: PDX model, H&E and Ki-67, sixteen mammary tissue samples from eight mice
How it was run: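 Tumour-margin tissue (~2 mm³) taken at the 6 and 12 o'clock positions around resected PDX tumours in NSG mice. Samples were fixed 24 h in buffered 3.7% formalin, then moved to 70% ethanol. They were paraffin-embedded and cut into 4 μm sections for staining.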

[5] = cited from earlier work

Molecule	average volume of the recurrent tumours [1] [mm^3]	adverse events related to administration during tumour removal [2]	average volume of the recurrent tumours [2] [mm^3]	tumour/normal tissue ratio of NIR signal [3]	average recurrent tumour volume, multiple subtypes of breast cancer ([4]; Figures 4,6 pooled) [mm^3]	positive margin rate (PDX tumour margins)	specificity ([4]; from tumour recurrence rate 8%, N = 2/24) [%]	stability [5]	water solubility [5]
CC1(C)C(/C=C/C=C/C=C/C=C2\N(CCCCS(=O)(=O)O)c3ccc4ccccc4c3C2(C)C)=[N+](CCCCS(=O)(=O)[O-])c2ccc3ccccc3c21 [ICG, indocyanine green]	1952	no apparent adverse events	423	~1	1188				
ICG-p28: NIR fluorescence imaging probe composed of tumour-targeting peptide p28 and the NIR dye indocyanine green (ICG)	403	no apparent adverse events	197			malignant cell free margin	92		
p28: Pseudomonas aeruginosa azurin-derived cell-penetrating peptide, tested in two phase I clinical trials								stable	highly water soluble
